Results on 36 molecules are retold here after ChEMBL document CHEMBL3580600, “Design, Synthesis, and Evaluation of 4- and 5-Substituted o-(Octanesulfonamido)benzoic Acids as Inhibitors of Glycerol-3-Phosphate Acyltransferase” (Medchemcomm, 2014).

The structures appear in SMILES notation.

The assay deals with T1, Glycerol-3-phosphate acyltransferase 1, mitochondrial (Mus musculus, UniProt Q61586).
T1 sequence (Q61586 whole entry): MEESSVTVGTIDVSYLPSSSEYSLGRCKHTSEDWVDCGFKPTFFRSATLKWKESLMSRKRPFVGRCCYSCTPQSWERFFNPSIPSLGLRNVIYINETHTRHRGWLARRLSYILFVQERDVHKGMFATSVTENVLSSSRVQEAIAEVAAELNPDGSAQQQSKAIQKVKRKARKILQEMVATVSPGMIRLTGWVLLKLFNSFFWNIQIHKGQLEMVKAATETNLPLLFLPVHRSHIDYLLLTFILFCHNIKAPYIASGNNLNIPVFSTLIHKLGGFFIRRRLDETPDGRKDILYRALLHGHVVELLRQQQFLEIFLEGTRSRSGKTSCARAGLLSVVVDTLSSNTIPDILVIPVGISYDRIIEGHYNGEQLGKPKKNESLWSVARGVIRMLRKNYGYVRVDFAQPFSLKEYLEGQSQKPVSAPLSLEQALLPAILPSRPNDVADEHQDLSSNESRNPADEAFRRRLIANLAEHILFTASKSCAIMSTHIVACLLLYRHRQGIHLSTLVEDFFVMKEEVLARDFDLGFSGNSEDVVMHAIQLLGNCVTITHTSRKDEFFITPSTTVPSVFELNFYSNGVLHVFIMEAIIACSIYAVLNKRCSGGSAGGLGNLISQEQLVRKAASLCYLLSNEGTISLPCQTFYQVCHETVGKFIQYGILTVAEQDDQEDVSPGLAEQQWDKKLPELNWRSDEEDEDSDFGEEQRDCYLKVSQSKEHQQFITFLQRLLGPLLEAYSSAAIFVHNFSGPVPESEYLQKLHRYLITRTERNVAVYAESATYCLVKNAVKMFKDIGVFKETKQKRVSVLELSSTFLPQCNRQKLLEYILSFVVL
Description: Inhibition of GPAT in BALB/c mouse mitochondria using 14C-labeled glycerol-3-phosphate and palmitoyl-CoA incubated for 10 mins by scintillation counting method. The gist of the method:
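Mitochondria isolated from freshly harvested BALB/c mouse liver by differential centrifugation (1000 × g, then 3500 × g, twice) and resuspended in HEPES pH 7.4 storage buffer. Reaction in 75 mM Tris/HCl pH 7.4, 4 mM MgCl₂, 2 mg/mL BSA, 14C-glycerol-3-phosphate (7.6 mCi/mmol), 50 μM palmitoyl-CoA. Inhibitor 0–40 μg/mL in DMSO. Triplicates. IC50 taken relative to DMSO vehicle control activity.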
`CCCCCCCCS(=O)(=O)Nc1ccc(-c2ccccc2OC)cc1C(=O)O` yielded an IC50 of 27.6 µM.

`CCCCCCCCS(=O)(=O)Nc1cc(CCc2ccccc2)ccc1C(=O)O` showed a concentration for half-maximal inhibition (IC50) of 37.5 µM.

Molecule `CCCCCCCCS(=O)(=O)Nc1ccc(-c2ccc(Cl)cc2)cc1C(=O)O` gave a 50% inhibitory concentration (IC50) of 9.2 µM.

`CCCCCCCCS(=O)(=O)Nc1ccc(CCc2ccc(OC)cc2)cc1C(=O)O` displayed a half-maximal inhibitory concentration (IC50) of 26.3 µM.

With `CCCCCCCCS(=O)(=O)Nc1cc(-c2ccc(Cl)cc2)ccc1C(=O)O`, it took 18.1 µM to reach half-maximal inhibition (IC50).

With `CCCCCCCCS(=O)(=O)Nc1cc(-c2ccc(CCCC)cc2)ccc1C(=O)O`, half-maximal inhibition (IC50) required 15.7 µM.

In turn, `CCCCCCCCS(=O)(=O)Nc1ccc(-c2ccc(O)cc2)cc1C(=O)O` showed a half-inhibitory concentration (IC50) of 47.3 µM.

`CCCCCCCCS(=O)(=O)Nc1cc(/C=C/c2ccccc2)ccc1C(=O)O`: the half-maximal inhibitory concentration (IC50) was 38 µM.

Take `CCCCCCCCS(=O)(=O)Nc1ccc(C(=O)c2ccc(CCCC)cc2)cc1C(=O)O`: the IC50 is 31.7 µM.

For the molecule `CCCCCCCCS(=O)(=O)Nc1ccc(-c2cccc(F)c2)cc1C(=O)O`, half-maximal inhibition (IC50) was put at 37.6 µM.

In turn, `CCCCCCCCS(=O)(=O)Nc1ccc(C(=O)c2ccc(OC)cc2)cc1C(=O)O` displayed an IC50 of 44.3 µM.

Regarding `CCCCCCCCS(=O)(=O)Nc1cc(C(=O)c2ccc(-c3ccccc3)cc2)ccc1C(=O)O`, the IC50 turned out to be 8.5 µM.

Regarding `CCCCCCCCS(=O)(=O)Nc1cc(-c2cccc(F)c2)ccc1C(=O)O`, the 50% inhibitory concentration (IC50) is 32.6 µM.

With `CCCCCCCCS(=O)(=O)Nc1ccc(C(=O)c2ccc(-c3ccccc3)cc2)cc1C(=O)O`, the half-maximal inhibitory concentration (IC50) was 13 µM.

On to `CCCCCCCCS(=O)(=O)Nc1ccc(-c2ccc(-c3ccccc3)cc2)cc1C(=O)O`, for which half-maximal inhibition (IC50) required 29.1 µM.

Molecule `CCCCCCCCS(=O)(=O)Nc1ccc(-c2ccc(OC)cc2)cc1C(=O)O` displayed a 50% inhibitory concentration (IC50) of 19.5 µM.

With `CCCCCCCCS(=O)(=O)Nc1ccc(C(=O)c2ccccc2OC)cc1C(=O)O`, the half-inhibitory concentration (IC50) was determined as 59.2 µM.

`CCCCCCCCS(=O)(=O)Nc1cc(CCc2ccc(OC)cc2)ccc1C(=O)O` yielded an IC50 of 43 µM.

Consider `CCCCCCCCS(=O)(=O)Nc1ccc(-c2ccc(CCCC)cc2)cc1C(=O)O`, for which inhibition was half-maximal at 9 µM (IC50).

In turn, `CCCCCCCCS(=O)(=O)Nc1cc(-c2ccccc2Cl)ccc1C(=O)O` registered a half-inhibitory concentration (IC50) of 26.9 µM.

Consider `CCCCCCCCS(=O)(=O)Nc1cc(-c2ccc(-c3ccccc3)cc2)ccc1C(=O)O`, for which 13.5 µM corresponded to half-maximal inhibition (IC50).

For `CCCCCCCCS(=O)(=O)Nc1ccc(-c2ccccc2O)cc1C(=O)O`, the IC50 was 61.7 µM.

`CCCCCCCCS(=O)(=O)Nc1cc(-c2ccccc2-c2ccccc2)ccc1C(=O)O` gave a 50% inhibitory concentration (IC50) of 17.1 µM.

Regarding `CCCCCCCCS(=O)(=O)Nc1ccc(-c2ccccc2-c2ccccc2)cc1C(=O)O`, half-maximal inhibition (IC50) was put at 10.1 µM.

Molecule `CCCCCCCCS(=O)(=O)Nc1ccc(CCc2ccccc2)cc1C(=O)O` registered an IC50 of 37.5 µM.

`CCCCCCCCS(=O)(=O)Nc1cc(-c2cccc(Cl)c2)ccc1C(=O)O`: inhibition was half-maximal at 13.8 µM (IC50).

The molecule `CCCCCCCCS(=O)(=O)Nc1ccc(/C=C/c2ccccc2)cc1C(=O)O` yielded a half-maximal inhibitory concentration (IC50) of 16.3 µM.

Molecule `CCCCCCCCS(=O)(=O)Nc1cc(-c2ccc(OC)cc2)ccc1C(=O)O` yielded a half-inhibitory concentration (IC50) of 13.3 µM.

Turning to `CCCCCCCCS(=O)(=O)Nc1cc(C(=O)c2ccc(CCCC)cc2)ccc1C(=O)O`, inhibition was half-maximal at 15.8 µM (IC50).

Molecule `CCCCCCCCS(=O)(=O)Nc1ccc(-c2cccc(Cl)c2)cc1C(=O)O` yielded an IC50 of 8.9 µM.

Regarding `CCCCCCCCS(=O)(=O)Nc1ccc(-c2ccccc2F)cc1C(=O)O`, inhibition was half-maximal at 34.6 µM (IC50).

`CCCCCCCCS(=O)(=O)Nc1cc(-c2ccc(O)cc2)ccc1C(=O)O` gave a half-maximal inhibitory concentration (IC50) of 64.8 µM.

As for `CCCCCCCCS(=O)(=O)Nc1cc(/C=C/c2ccc(OC)cc2)ccc1C(=O)O`, inhibition was half-maximal at 38.7 µM (IC50).

Consider `CCCCCCCCS(=O)(=O)Nc1ccc(/C=C/c2ccc(OC)cc2)cc1C(=O)O`, for which half-maximal inhibition (IC50) required 37.1 µM.

The molecule `CCCCCCCCS(=O)(=O)Nc1cc(-c2ccccc2F)ccc1C(=O)O` yielded a 50% inhibitory concentration (IC50) of 47.2 µM.

As to `CCCCCCCCS(=O)(=O)Nc1cc(-c2ccccc2OC)ccc1C(=O)O`, the IC50 was 16.1 µM.

A word on the IC50: it is the concentration at which inhibition is half-maximal. Low readings indicate higher potency, high ones lower potency.
